Laboratory results published in article PMC2757082 (Biopolymers, 2009).
“And” between values parts separate entries of the source, which are not always exact repeats. Equal values may be shown once. Read-outs that look alike come from different tables or passages of the source.

Key:
Type in all cases: biochemical
[1] = biological target: F1Fo-ATPase from E. coli in liposomes (Escherichia coli, UniProt P0ABB4)
[2] = biological target: E. coli membrane F1Fo-ATPase (Escherichia coli, UniProt P0ABB4); test: E. coli everted membrane ATP hydrolysis steady-state kinetic assay
How it was run: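 Everted membrane vesicles came from E. coli strain LE392 and were used at 33 μg mL⁻¹, with 5 mM KCN to block chemiosmotic phosphorylation. ATP hydrolysis was read by the NADH-coupled assay, with aurovertin at 1% DMSO final. Michaelis-Menten fits of initial velocity gave apparent kinetic parameters at each inhibitor concentration. Secondary plots were fit with eqs 2–4, assuming residual catalytic activity at saturating inhibitor.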

[3] = biological target: T1, F1Fo-ATPase in bovine SMPs (Bos taurus, UniProt P00829); test: Bovine SMP ATP hydrolysis steady-state kinetic assay; settings: for Vmax2 (maximal catalytic rate of ESI complex) / Ki: Bovine, ±SE
[4] = biological target: T1, F1Fo-ATPase in bovine SMPs; test: Bovine SMP ATP synthesis steady-state kinetic assay; settings: for Ki: Bovine, ±SE
How it was run: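 ATP synthesis by bovine heart SMPs was read by coupling ATP production to NADP⁺ reduction at varied ADP (1.875–1200 μM). SMPs were preincubated 5 min with aurovertin (1% DMSO final) or DMSO control before substrate or coupling reagents. Apparent parameters came from Michaelis-Menten fits at each inhibitor level, with secondary plots fit by eqs 2–4. 3D fits of velocity against MgADP and inhibitor used eq 6 (mixed inhibition model).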

[5] = HMM-based FRET level assignment, presence of aurovertin
[6] = aurovertin and ATP, Gaussian fit
[7] = bovine, synthesis vs hydrolysis

Chain of F1Fo-ATPase from E. coli in liposomes (P0ABB4 2-460 limits assumed): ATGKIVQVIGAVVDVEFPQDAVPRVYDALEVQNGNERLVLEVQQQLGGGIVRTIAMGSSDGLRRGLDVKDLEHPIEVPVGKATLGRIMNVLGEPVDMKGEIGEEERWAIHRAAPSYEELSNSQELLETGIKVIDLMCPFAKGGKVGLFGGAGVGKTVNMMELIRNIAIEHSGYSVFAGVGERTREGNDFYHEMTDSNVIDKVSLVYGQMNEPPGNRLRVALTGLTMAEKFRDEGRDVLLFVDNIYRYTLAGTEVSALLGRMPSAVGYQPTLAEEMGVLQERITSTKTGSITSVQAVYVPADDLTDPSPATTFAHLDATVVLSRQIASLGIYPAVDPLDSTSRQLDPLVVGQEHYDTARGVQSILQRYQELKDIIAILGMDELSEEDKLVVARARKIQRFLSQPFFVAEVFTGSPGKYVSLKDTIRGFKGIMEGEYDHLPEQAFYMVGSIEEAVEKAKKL

CC[C@H]1O[C@]2(C)[C@H](OC(C)=O)[C@@]1(C)O[C@@H](/C=C/C=C/C=C/c1oc(=O)cc(OC)c1C)[C@@H]2O [aurovertin, Aurovertin B]
remaining activity (turnover ratio in presence and absence of aurovertin) ([1]; 20 μM drug, 1 mM ATP): about 60%
dwell time decay component τ [1, 5]: 28 ± 11 ms
dwell time rise time τ [1, 5]: 16 ± 8 ms
proximity factor P maximum, H level [1, 6]: 0.75
proximity factor P maximum, L level [1, 6]: 0.31
proximity factor P maximum, M level [1, 6]: 0.51
fraction of F1Fo-ATPases showing stepwise changing FRET levels ([1]; saturating (20 μM) aurovertin, of 3685 marked photon bursts): 10.4%
Vmax2 (maximal catalytic rate of ESI complex) ([2]; E. coli, 3D fit eq 5, n(E)=2, n(ES)=1, ±SE): 0.06 ± 0.01 µmol/min/mg
residual activity at saturating aurovertin ([2]; everted E. coli membranes, eq 5 fit): ~ 20% and 20%
Ki ([2]; read-out: Ki(E), E. coli, 3D fit eq 5, n(E)=2, n(ES)=1, ±SE): 430 ± 70 nM
Ki ([2]; read-out: Ki(ES), E. coli, 3D fit eq 5, n(E)=2, n(ES)=1, ±SE): 150 ± 20 nM
increase of the value of Vmax/Km ([3]; ATP hydrolysis, saturating aurovertin concentrations): 50%
Vmax2 (maximal catalytic rate of ESI complex) ([3]; ATP hydrolysis, 3D fit eq 5, n(E)=1, n(ES)=1): 0.23 ± 0.01 µmol/min/mg
Vmax2 (maximal catalytic rate of ESI complex) ([3]; ATP hydrolysis, 3D fit eq 5, n(E)=2, n(ES)=1): 0.22 ± 0.01 µmol/min/mg
mechanism of inhibition of ATP hydrolysis ([3]; bovine SMPs): mixed mechanism of inhibition
Ki ([3]; read-out: Ki(E), ATP hydrolysis, 3D fit eq 5, n(E)=1, n(ES)=1): 820 ± 250 nM
Ki ([3]; read-out: Ki(E), ATP hydrolysis, 3D fit eq 5, n(E)=2, n(ES)=1): 960 ± 250 nM
Ki ([3]; read-out: Ki(ES), ATP hydrolysis, 3D fit eq 5, n(E)=1, n(ES)=1): 119 ± 17 nM
Ki ([3]; read-out: Ki(ES), ATP hydrolysis, 3D fit eq 5, n(E)=2, n(ES)=1): 120 ± 17 nM
decrease of the value of Vmax for catalysis of ATP hydrolysis ([3]; saturating aurovertin, fit eq 2-4, n=1): ~ 2.5 fold
enzyme activity at saturating substrate and inhibitor concentrations ([4]; ATP synthesis): inactive
increase in the value of the apparent Km ([4]; ATP synthesis, bovine SMPs): > 2 fold
mechanism of inhibition of ATP synthesis ([4]; bovine SMPs): mixed inhibitor
decrease of Ki(E) during ATP synthesis versus hydrolysis [4, 7]: 60 fold
decrease of Ki(ES) during ATP synthesis versus hydrolysis [4, 7]: 5 fold
Ki ([4]; read-out: Ki(E), ATP synthesis, 3D fit eq 6, n(E)=1, n(ES)=1): 13 ± 4 nM
Ki ([4]; read-out: Ki(E), ATP synthesis, 3D fit eq 6, n(E)=2, n(ES)=1): 16 ± 2 nM
Ki ([4]; read-out: Ki(ES), ATP synthesis, 3D fit eq 6, n(E)=1, n(ES)=1): 22 ± 3 nM
Ki ([4]; read-out: Ki(ES), ATP synthesis, 3D fit eq 6, n(E)=2, n(ES)=1): 25 ± 4 nM
